KDM4C inh = inhibitors of GASC-1 (KDM4C) histone demethylase, primary screen, biochemical, single concentration HTS | Lysine-specific demethylase 4C (Homo sapiens), Q9H3R0 | GST-KDM4C 2-372, H3K9me3 peptide, LANCE TR-FRET | inhibition, % at 12.5 µM | actives 0.15% (n = 96,000);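 active = mean replicate inhibition above about 25%, with at least 55% of replicates also reaching it, limit read from the data, passing the limit was not always enough; inconclusive = only one of those two conditions met; inactive = neither condition met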
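System – N-terminal GST-fused human GASC-1 (KDM4C) fragment, residues 2-372 · Input – enzyme final amount 10 nM · Technique – LANCE TR-FRET, Eu antibody, ULight-streptavidin, EDTA, ex 340 nm, em 618/671 nm · Medium – HEPES buffer, pH 7.5, plus ascorbate · Incubation – enzyme reaction 30 min, then detection 60 min, both room temperature · Reagent – H3K9me3 peptide with Fe(II)/2OG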
IDH1 R132H inh = inhibitors of IDH1 R132H reductase, primary screen, biochemical, plate reader, single point | Isocitrate dehydrogenase [NADP] cytoplasmic (Homo sapiens), O75874 | diaphorase/resazurin fluorescence, 60 min | inhibition, % at 10 µM | actives 0.18% (n = 70,000); in the data active = inhibition above about 34%; inconclusive = no clear call, values can overlap the other calls; inactive = below about 11%
Target sequence (O75874 whole entry R132H): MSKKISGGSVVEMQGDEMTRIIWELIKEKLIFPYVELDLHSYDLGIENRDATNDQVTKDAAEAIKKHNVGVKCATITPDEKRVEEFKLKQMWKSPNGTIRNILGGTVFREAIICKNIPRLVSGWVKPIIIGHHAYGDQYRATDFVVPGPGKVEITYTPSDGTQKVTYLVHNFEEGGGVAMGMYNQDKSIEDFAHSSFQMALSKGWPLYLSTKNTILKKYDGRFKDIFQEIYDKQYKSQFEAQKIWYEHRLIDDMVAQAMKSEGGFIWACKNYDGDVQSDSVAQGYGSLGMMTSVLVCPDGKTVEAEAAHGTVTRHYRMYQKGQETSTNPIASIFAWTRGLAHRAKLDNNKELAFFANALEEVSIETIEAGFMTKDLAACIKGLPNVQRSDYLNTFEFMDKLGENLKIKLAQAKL
T cruzi growth-1 = T. cruzi intracellular proliferation inhibitors, primary screen, cell-based, beta-gal Tulahuen parasites, NIH3T3 host, luminescence; T. cruzi beta-gal in NIH3T3, GalScreen luminescence, 90 h; inhibition, % at 8.34 µM; actives 5.9% (n = 77,000); AID 624255, 2012;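 active = mean inhibition above about 93%, with at least 55% of replicates each passing it, limit read from the data, passing the limit was not always enough; inconclusive = only one of those two conditions holds; inactive = neither condition holds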
T cruzi growth-2 = T. cruzi intracellular proliferation inhibitors, confirmation, cell-based, NIH3T3 host, beta-gal parasite, luminescence, cherry-pick | actives 72% (n = 5,600) | T. cruzi beta-gal in NIH3T3, GalScreen luminescence, 90 h | inhibition, % at 8.35 µM | shares compounds with T cruzi growth-1;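 active = mean replicate inhibition above about 95% and at least 55% of replicates individually reaching it, limit read from the data; inconclusive = only one of the two criteria is met; inactive = neither criterion is met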
T cruzi growth-3 = inhibitors of intracellular T. cruzi replication, confirmation, NIH3T3 host cells, beta-gal parasites, cherry-pick, set 2. inhibition, % at 2.09 µM. actives 21% (n = 5,600). shares compounds with T cruzi growth-1. T. cruzi beta-gal in NIH3T3, GalScreen luminescence, 90 h. AID 651740, 2012;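 active = mean inhibition above about 95%, with at least 55% of replicates also reaching it, limit read from the data; inconclusive = meets just one of the two conditions; inactive = meets neither condition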
3T3 cytotox = cytotoxicity in mouse NIH/3T3 fibroblasts, confirmation, cytotoxicity control for T. cruzi proliferation inhibitor project, cell-based, cherry-pick, single point. NIH/3T3 viability, CellTiter-Glo ATP luminescence, 90 h. actives 14% (n = 5,600). shares compounds with T cruzi growth-1. cytotoxicity (signal decrease), % at 8.35 µM;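 active = mean signal decrease across replicates above about 35% based on untreated-well scatter, with enough replicates individually passing, limit read from the data; inconclusive = no rule stated though some were filed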
3T3 cytotox 2 = NIH/3T3 fibroblast cytotoxicity, confirmation, cytotoxicity control, cell-based, cherry-pick, single point, set 2; NIH/3T3 viability, CellTiter-Glo ATP luminescence, 90 h; shares compounds with T cruzi growth-1; inhibition, % at 24.9 µM; actives 56% (n = 5,600);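 active = mean loss of cell viability signal at or above a set limit, and enough replicates individually reaching it; inconclusive = meets only the mean limit or only the replicate share; inactive = meets neither condition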
Numbers stand for hits; n = inactive; u = inconclusive; x = not tested or not shown. Many of the other results were omitted from the sample, so hits are more common in it than they were.

SMILES	KDM4C inh	IDH1 R132H inh	T cruzi growth-1	T cruzi growth-2	T cruzi growth-3	3T3 cytotox	3T3 cytotox 2
CO[C@H](CN(C)C(=O)Nc1ccc(C(F)(F)F)cc1)[C@@H](C)CN(Cc1ccccc1Cl)[C@@H](C)CO	n	n	101	101	n	47	104
CC(C)(O)/C(=C/C#N)n1cccn1	x	n	x	x	x	x	x
CNC[C@H]1OCCCC[C@H](C)Oc2ccc(NC(=O)CCC(F)(F)F)cc2C(=O)N([C@H](C)CO)C[C@@H]1C	n	x	n	x	x	x	x
COc1cc(C(=O)Oc2ccccc2NC2=NS(=O)(=O)c3ccccc32)cc(OC)c1OC	x	n	x	x	x	x	x
Cc1cc(C)c(C(=O)Nc2ccc(S(=O)(=O)Nc3cc(C)nc(C)n3)cc2)c(C)c1	x	n	x	x	x	x	x
N#C[C@@H]1[C@@H](c2ccccc2)[C@H](CO)N1C(=O)Cc1ccccc1	n	x	100.4	n	n	n	n
CC(C)NC(=O)N(C)C[C@@H]1Oc2ccc(NS(=O)(=O)c3ccc(Cl)cc3)cc2C(=O)N([C@@H](C)CO)C[C@H]1C	n	x	n	x	x	x	x
Cc1noc(C)c1C(=O)n1cc2c(n1)-c1cc(F)ccc1SC2	x	n	x	x	x	x	x
CC(=O)N(C)C[C@@H]1Oc2ncc(-c3ccc(C#N)cc3)cc2C(=O)N([C@H](C)CO)C[C@H]1C	n	n	n	x	x	x	x
C[C@H]1CN([C@@H](C)CO)C(=O)c2cc(/C=C/c3ccccc3)cnc2O[C@H]1CN(C)Cc1ccc2c(c1)OCO2	n	n	n	x	x	x	x
CC(=O)c1cccc(NC(=O)CSc2nc3ccccc3c(=O)n2-c2ccccc2)c1	x	n	x	x	x	x	x
NC(=O)CN1C(=O)C(O)(C2CCc3ccccc3C2=O)c2ccccc21 (stereo unspecified)	x	n	x	x	x	x	x
COCC#Cc1ccc([C@@H]2[C@@H](CO)N3CCCCN(C(=O)CN(C)C)C[C@H]23)cc1	n	x	106	n	n	n	n
Cc1noc(C)c1S(=O)(=O)Nc1ccc2c(c1)CC(=O)N([C@@H](C)CO)C[C@@H](C)[C@H](CN(C)Cc1ccc(Cl)c(Cl)c1)O2	n	n	n	x	x	x	x
O=C(NO)c1ccc(C(=O)N/N=C/c2ccoc2)cc1	x	n	x	x	x	x	x
CCCCCCCCCCCC1C(=O)C(=O)CC(=O)C1=O	x	n	x	x	x	x	x
Cc1ccc(S(=O)(=O)N(C)C[C@@H]2OCCCC[C@@H](C)Oc3ccc(NS(=O)(=O)c4ccccc4)cc3C(=O)N([C@@H](C)CO)C[C@H]2C)cc1	n	x	n	x	x	x	x
CCCCCC1C(=O)O/C(=C\C(=O)O)C1=O (stereo unspecified)	x	n	x	x	x	x	x
COc1ccc(-c2cnc3c(c2)C(=O)N([C@@H](C)CO)C[C@H](C)[C@H](CN(C)C(=O)Cc2ccccc2)O3)cc1	n	n	n	x	x	x	x
COc1ccc(NC(=O)CSc2ncnc3sc(-c4ccccc4)cc23)c([N+](=O)[O-])c1	x	n	x	x	x	x	x
COc1ccc(OC)c(NC(=O)Cc2c(OC)ccc3cc(Br)ccc23)c1	x	n	x	x	x	x	x
CN1c2ccc(-c3ccccc3F)cc2[C@@H]2[C@@H](CCN2S(=O)(=O)c2ccc(F)cc2)[C@@H]1CO	n	x	u	95.8	u	45.3	46.5
Cc1cccc(S(=O)(=O)N(C)C[C@H]2OCc3ccccc3-c3c(n(C)c4ccccc34)C(=O)N([C@H](C)CO)C[C@H]2C)c1	n	n	n	x	x	x	x
Cc1cccc(S(=O)(=O)N2CCCCN3[C@@H](CO)[C@H](c4ccc(C#C[C@H](C)O)cc4)[C@@H]3C2)c1	n	x	n	x	x	x	x
O=C(Nc1ccccc1)N1CCCCN2[C@@H](CO)[C@@H](c3ccc(C#Cc4ccccc4)cc3)[C@@H]2C1	n	x	n	x	x	x	x
SMILES	KDM4C inh	IDH1 R132H inh	T cruzi growth-1	T cruzi growth-2	T cruzi growth-3	3T3 cytotox	3T3 cytotox 2
O=C(NCC[C@H]1CC[C@@H](NC(=O)c2cccnc2)[C@@H](CO)O1)Nc1ccc(F)cc1	n	n	n	x	x	x	x
CN1c2ccc(-c3ccccc3F)cc2[C@@H]2[C@@H](CCN2C(=O)Nc2ccc(F)cc2)[C@@H]1CO	n	x	107.0	103.6	101.4	n	43.4
CCC(=O)N1C[C@H](C)[C@H](OC)CN(C)C(=O)c2cc(NC(=O)Nc3cccc(F)c3)ccc2OC[C@H]1C	n	n	n	x	x	x	x
CC(NS(=O)(=O)c1ccc(F)cc1)C(=O)Nc1ccccc1F (stereo unspecified)	x	n	x	x	x	x	x
C[C@H](CO)N1C[C@H](C)[C@@H](CN(C)Cc2ccc(Oc3ccccc3)cc2)Oc2c(NC(=O)c3ccc(-c4nccs4)cc3)cccc2C1=O	n	n	u	100	112	n	n
CCCN(C)C[C@@H]1OCCCC[C@H](C)Oc2ccc(NS(C)(=O)=O)cc2C(=O)N([C@@H](C)CO)C[C@H]1C	n	x	u	n	n	n	n
CCC(=O)N1CCCCN2[C@H](CO)[C@H](c3ccc(C#Cc4ccccc4)cc3)[C@@H]2C1	n	x	117	104	n	52	58
CN(C)C(=O)c1ccc(-c2ccc3c(c2)[C@H]2[C@H](CCN2C(=O)c2ccc4c(c2)OCO4)[C@@H](CO)N3)cc1	n	x	100.8	105.5	n	n	n
Cc1ccc(NC(=O)c2ccco2)c(NC(=O)COc2ccccc2Cl)c1	x	n	x	x	x	x	x
C[C@@H]1CCCCO[C@H](CN(C)C(=O)Nc2ccc3c(c2)OCO3)[C@H](C)CN([C@H](C)CO)C(=O)c2cc(NC(=O)CCCN(C)C)ccc2O1	n	x	104.0	n	n	n	n
C[C@@H]1CN([C@H](C)CO)C(=O)c2cccc(NS(=O)(=O)c3cn(C)cn3)c2O[C@H]1CN(C)CC1CCCCC1	n	x	102	n	n	n	n
COc1cccc(S(=O)(=O)Nc2ccc3c(c2)[C@@H]2C[C@H](CC(=O)N(C)C)O[C@H](CO)[C@@H]2O3)c1	n	n	n	x	x	x	x
O=C(NCCc1nc2ccccc2[nH]1)c1ccc(-c2ccccc2)cc1	x	n	x	x	x	x	x

High-throughput results deposited in PubChem by Broad Institute.
